From ChEMBL document CHEMBL1275389, “In vivo characterization of a dual adenosine A2A/A1 receptor antagonist in animal models of Parkinson's disease” (J Med Chem, 2010)
Calls of active or inactive are those of the source. The calls are words filed in the database; no cut-off is given here.

What was measured:
Mus musculus [1] = assay: Reversal of haloperidol-induced catalepsy in po dosed BALB/c mouse administered 30 mins after haloperidol challenge measured for 60 seconds after 1 hr; format: functional
Outline: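 Fasted male BALB/c mice (18-23 g) received haloperidol 1 mg/kg sc (in 0.3% tartaric acid/0.9% saline). Test compound was given orally in 0.5% methylcellulose (0.01-10 mg/kg) 30 min later. L-DOPA 300 mg/kg plus carbidopa 75 mg/kg served as positive control. Groups were randomized and testing was blind. At 1 h, forepaws were placed on a bar 3.5 cm high and time on the bar was recorded (max 60 s). n = 9-11; Dunnett's test.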

Mus musculus [2] = assay: Reversal of haloperidol-induced catalepsy in BALB/c mouse at 1 mg/kg, po administered 30 mins after haloperidol challenge measured for 60 seconds after 4 hrs; format: functional, organism-based; set-up: dose 1 mg/kg
Outline: (§1)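 Fasted male BALB/c mice received haloperidol (1 mg/kg sc) and were then dosed orally with test compound (0, 1, 3 mg/kg in 0.5% methylcellulose), reference A2A antagonist (5 mg/kg) or vehicle. Bar catalepsy (max 60 s) was measured repeatedly at 15 min, 1 h, 2 h and 4 h after dosing. Mean ± SEM, n = 12; Dunnett's test.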

Mus musculus [3] = assay: Reversal of haloperidol-induced catalepsy in BALB/c mouse at 3 mg/kg, po administered 30 mins after haloperidol challenge measured for 60 seconds after 4 hrs; format: functional, organism-based; set-up: dose 3 mg/kg; outline: as §1
Adenosine receptor A2a = Adenosine receptor A2a (Homo sapiens, UniProt P29274); assay: Antagonist activity at adenosine A2A receptor; format: functional
Sequence of Adenosine receptor A2a (P29274 whole entry): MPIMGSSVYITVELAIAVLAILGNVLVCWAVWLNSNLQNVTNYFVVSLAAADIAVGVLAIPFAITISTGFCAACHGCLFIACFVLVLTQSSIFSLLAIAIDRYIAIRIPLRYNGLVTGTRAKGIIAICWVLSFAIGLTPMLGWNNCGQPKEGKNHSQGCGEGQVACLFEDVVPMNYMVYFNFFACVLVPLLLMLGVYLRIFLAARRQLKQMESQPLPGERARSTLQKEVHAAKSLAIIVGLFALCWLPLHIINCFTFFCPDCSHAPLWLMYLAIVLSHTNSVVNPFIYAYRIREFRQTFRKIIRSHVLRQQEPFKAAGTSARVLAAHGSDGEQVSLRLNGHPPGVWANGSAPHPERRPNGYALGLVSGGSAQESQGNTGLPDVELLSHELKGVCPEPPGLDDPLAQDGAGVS

Adenosine receptor A1 = molecular target: T1, Adenosine receptor A1 (Homo sapiens, UniProt P30542); assay: Antagonist activity at adenosine A1 receptor; format: functional
T1 sequence (P30542 whole entry): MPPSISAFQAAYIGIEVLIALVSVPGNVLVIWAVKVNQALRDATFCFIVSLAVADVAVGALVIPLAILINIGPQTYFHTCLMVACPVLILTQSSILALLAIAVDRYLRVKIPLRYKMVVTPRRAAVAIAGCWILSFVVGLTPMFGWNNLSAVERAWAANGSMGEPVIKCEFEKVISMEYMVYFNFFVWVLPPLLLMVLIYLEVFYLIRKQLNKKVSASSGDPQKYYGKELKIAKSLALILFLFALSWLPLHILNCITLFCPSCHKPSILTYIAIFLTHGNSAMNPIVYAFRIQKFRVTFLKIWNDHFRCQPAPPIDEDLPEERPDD

[4] = Half life in BALB/c mouse at 10 mg/kg, po; format: ADME, organism-based; set-up: dose 10 mg/kg, route oral; conditions: in vivo
Outline: (§2)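 Fasted male BALB/c mice received one oral dose of 10 mg/kg as a solution in 0.5% methylcellulose. For bioavailability, a separate iv dose of 2 mg/kg was given in 10% solutol. Discrete blood samples were taken by cardiac puncture from 3–4 animals per time point. Plasma was acetonitrile-precipitated and measured by LC-MS/MS (LOQ 0.7-2 ng/mL). Parameters came from noncompartmental analysis.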

[5] = Cmax in BALB/c mouse plasma at 10 mg/kg, po; format: ADME, organism-based; set-up: dose 10 mg/kg, route oral; outline: as §2
[6] = Oral bioavailability in BALB/c mouse at 10 mg/kg; format: ADME, organism-based; conditions: in vivo; outline: as §2
[7] = Half life in Sprague-Dawley rat at 10 mg/kg, po; format: ADME, organism-based; set-up: dose 10 mg/kg, route oral; conditions: in vivo
Outline: (§3)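 Fasted male Sprague-Dawley rats received one oral dose of 10 mg/kg as a solution in 0.5% methylcellulose. For bioavailability, a separate iv dose of 2 mg/kg was given in 10% solutol. Discrete blood samples were taken by orbital sinus puncture from 3–4 rats per time point. Plasma was acetonitrile-precipitated and measured by LC-MS/MS (LOQ 0.7-2 ng/mL). Parameters came from noncompartmental analysis.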

[8] = Cmax in Sprague-Dawley rat plasma at 10 mg/kg, po; format: ADME, organism-based; set-up: dose 10 mg/kg, route oral; outline: as §3
[9] = Oral bioavailability in Sprague-Dawley rat at 10 mg/kg; format: ADME, organism-based; conditions: in vivo; outline: as §3
[10] = Cmax in Sprague-Dawley rat brain at 10 mg/kg, po; format: ADME, organism-based; set-up: dose 10 mg/kg, route oral
Outline: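 Tissue distribution study: fasted male Sprague-Dawley rats were given 10 mg/kg orally in 0.5% methylcellulose. Four rats per time point were euthanized to collect brain. Brains were weighed, homogenized in methanol, and the extract evaporated and reconstituted in mobile phase for LC-MS/MS.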

[11] = Half life in cynomolgus monkey at 10 mg/kg, po; format: ADME, organism-based, Macaca fascicularis; set-up: dose 10 mg/kg, route oral; conditions: in vivo
Outline: (§4)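 Fasted male and female cynomolgus monkeys received one oral dose of 10 mg/kg as a solution in 0.5% methylcellulose. For bioavailability, a separate iv dose of 1 mg/kg was given in 10% solutol. Serial blood was drawn by venipuncture. Plasma was acetonitrile-precipitated and measured by LC-MS/MS (LOQ 0.7-2 ng/mL). Noncompartmental analysis was applied to individual plasma concentrations.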

[12] = Cmax in cynomolgus monkey plasma at 10 mg/kg, po; format: ADME, organism-based, Macaca fascicularis; set-up: dose 10 mg/kg, route oral; outline: as §4
[13] = Oral bioavailability in cynomolgus monkey at 10 mg/kg; format: ADME, organism-based, Macaca fascicularis; conditions: in vivo; outline: as §4
[14] = Ratio of drug level in brain to plasma in Sprague-Dawley rat at 10 mg/kg, po; format: ADME, organism-based; set-up: dose 10 mg/kg, route oral
Outline: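 Fasted male Sprague-Dawley rats were given 10 mg/kg orally as a solution in 0.5% methylcellulose. At each time point four rats were euthanized for blood, plasma and brain. Brain was homogenized in methanol, and the extract was dried and reconstituted in mobile phase. Plasma was precipitated with acetonitrile. Both were quantified by LC-MS/MS.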

Rattus norvegicus [15] = assay: Reversal of haloperidol-induced catalepsy in po dosed Sprague-Dawley rat administered 30 mins after haloperidol challenge measured for 180 seconds after 1 hr; format: functional
Outline: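 Sprague-Dawley rats received haloperidol (1 mg/kg sc). Oral test compound (0.01-30.0 mg/kg), L-DOPA/carbidopa (200:50 mg/kg) or vehicle followed, as in the mouse protocol. Time to descend from the bar was recorded (max 180 s). Mean ± SEM, n = 10-16 rats per group.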

Rattus norvegicus [16] = assay: Reversal of haloperidol-induced catalepsy in Sprague-Dawley rat at 1 mg/kg, po administered 30 mins after haloperidol challenge measured for 180 seconds after 4 hrs; format: functional, organism-based; set-up: dose 1 mg/kg
Outline: (§5)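 Haloperidol-treated rats (1 mg/kg sc) were dosed orally with test compound (0, 1, 10 mg/kg) or L-DOPA 200 mg/kg plus benserazide 50 mg/kg. Time to descend from the bar (max 180 s) was measured at 15 min, 1 h, 2 h and 4 h after dosing. n = 10 rats; Dunnett's test versus haloperidol + vehicle.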

Rattus norvegicus [17] = assay: Reversal of haloperidol-induced catalepsy in Sprague-Dawley rat at 10 mg/kg, po administered 30 mins after haloperidol challenge measured for 180 seconds after 4 hrs; format: functional, organism-based; set-up: dose 10 mg/kg; outline: as §5
Mus musculus [18] = assay: Reversal of reserpine-induced akinesia in CF1 mouse at 1 mg/kg, po administered 18 hrs before reserpine challenge measured for 30 mins after 60 mins; format: functional, organism-based; set-up: dose 1 mg/kg; conditions: in the assay text read “18 hrs after reserpine challenge” for “18 hrs before reserpine challenge”
Outline: (§6)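 Mice were pretreated with reserpine (0.6 mg/kg sc) 18 h before testing. They were dosed orally with test compound (0.10, 1.0, 10.0, 30.0 mg/kg) or vehicle. Locomotion was recorded 60 min after dosing as total distance traveled (cm) over a 30 min period. Mean ± SEM, n = 10-12 per group; Hochberg test versus reserpine + vehicle.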

Mus musculus [19] = assay: Reversal of reserpine-induced akinesia in CF1 mouse at 10 mg/kg, po administered 18 hrs before reserpine challenge measured for 30 mins after 60 mins; format: functional, organism-based; set-up: dose 10 mg/kg; conditions: in the assay text read “18 hrs after reserpine challenge” for “18 hrs before reserpine challenge”; outline: as §6
Rattus norvegicus [20] = assay: Potentiation of L-dopa-induced rotational behavior in unilaterally 6-hydroxydopamine-lesioned po dosed Sprague-Dawley rat pretreated 30 mins before L-dopa challenge measured for 120 mins in presence of carbidopa; format: functional, organism-based
Outline: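 6-OHDA (12 μg) was microinjected unilaterally into the medial forebrain bundle. Six weeks later rats got L-DOPA (10 mg/kg po, with carbidopa 2.5 mg/kg sc) alone or together with oral test compound (0.1, 1.0, 3.0, 10 mg/kg). Contralateral 360° turns were counted by an optical sensor during the 2 h before and after L-DOPA. Mean ± SEM, n = 16 rats; Tukey's test versus L-DOPA + vehicle.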

Rattus norvegicus [21] = assay: Inhibition of 6-hydroxydopamine-induced rotational behavior in Sprague-Dawley rat at 0.1 to 10 mg/kg, po measured for 120 mins; format: functional; conditions: 2 h, dose mg/kg 0.1-10, read-out: MED
Outline: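 Rats received 6-OHDA (12 μg) unilaterally into the medial forebrain bundle. Six weeks later they were dosed orally with test compound alone (0.1, 1.0, 3.0, 10 mg/kg). Rotation was tracked by an optical sensor tethered to an automated system, with one count per 360° turn. Readout was mean ± SEM total contralateral rotations over 2 h, n = 16 per group.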

Callithrix jacchus [22] = assay: Inhibition of MPTP-induced motor disabilities in Callithrix jacchus at 10 mg/kg, po measured every 5 mins for 6 hrs; format: functional, organism-based; set-up: dose 10 mg/kg
Outline: (§7)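 MPTP-treated marmosets were dosed orally with vehicle, L-DOPA (12 mg/kg) or test compound (0.1/0.3, 1.0, 10, 50 mg/kg). Parkinsonian motor disability was scored out to 6 h. Eight animals per group. Analysis used a Friedman nonparametric repeated-measures ANOVA with Dunn's test.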

Callithrix jacchus [23] = assay: Inhibition of MPTP-induced motor disabilities in Callithrix jacchus at 50 mg/kg, po measured every 5 mins for 6 hrs; format: functional, organism-based; set-up: dose 50 mg/kg; outline: as §7
Callithrix jacchus [24] = assay: Inhibition of MPTP-induced motor disabilities in Callithrix jacchus at 1 mg/kg, po measured every 5 mins […]; format: functional, organism-based; set-up: dose 1 mg/kg; outline: as §7
Mus musculus [25] = assay: Reversal of reserpine-induced akinesia in po dosed CF1 mouse administered 18 hrs after reserpine challenge measured for 30 mins after 60 mins; conditions: read-out: MED
Mus musculus [26] = assay: Reversal of reserpine-induced akinesia in CF1 mouse at 30 mg/kg, po administered 18 hrs after reserpine challenge measured for 30 mins after 60 mins
Callithrix jacchus [27] = assay: Inhibition of MPTP-induced motor disabilities in Callithrix jacchus at 12 mg/kg, po measured every 5 mins […]; format: functional, organism-based; set-up: dose 12 mg/kg; outline: as §7
Callithrix jacchus [28] = assay: Toxicity in Callithrix jacchus assessed as induction of dyskinesia at 12 mg/kg, po measured for 10 mins every 30 mins […]; format: organism-based; set-up: dose 12 mg/kg, route oral; conditions: marmoset, in vivo
Outline: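 MPTP-treated marmosets received vehicle, L-DOPA (12 mg/kg po) or oral test compound (0.1, 1.0, 10, 50 mg/kg). Dyskinesias (involuntary movements) were scored out to 4 h. Eight animals per group. Analysis used a Friedman test followed by Dunn's comparison.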

CCn1c(=O)c2c(nc(/C=C/c3ccc(OC)c(OC)c3)n2C)n(CC)c1=O [ISTRADEFYLLINE]
MRC (Mus musculus [1]): 1 mg/kg | ED50 (Mus musculus [1]; Mus musculus, BALB/c, po): 0.14 mg/kg | Activity (Mus musculus [2]): Active | Activity (Mus musculus [3]): Active

Cl.Cl.Nc1nc(-c2ccccc2)c2c(n1)-c1cc(CN3CCCC3)ccc1C2=O
Ki (Adenosine receptor A2a): 4.1 nM | Ki (Adenosine receptor A1): 17 nM | half-life [4]: 0.8 h | Cmax [5]: 655 nM | bioavailability [6]: 100% | Activity (Mus musculus [1]): Dose-dependent effect | ED50 (Mus musculus [1]; Mus musculus, BALB/c, po): 0.17 mg/kg | minimal effective dose (Mus musculus [1]; Mus musculus, BALB/c, po, read-out: MED): 1 mg/kg | half-life [7]: 1.6 h | Cmax [8]: 1260 nM | bioavailability [9]: 64% | Cmax [10]: 3550 nM | half-life [11]: 3.2 h | Cmax [12]: 626 nM | bioavailability [13]: 39% | Kp [14]: 3 | Activity (Mus musculus [2]): Active | Activity (Mus musculus [3]): Active | Activity (Rattus norvegicus [15]): Dose-dependent effect | ED50 (Rattus norvegicus [15]): 0.48 mg/kg | minimal effective dose (Rattus norvegicus [15]; read-out: MED): 1 mg/kg | Activity (Rattus norvegicus [16]): Active | Activity (Rattus norvegicus [17]): Active | Activity (Mus musculus [18]): Active | Activity (Mus musculus [19]): Active | Activity (Rattus norvegicus [20]): Dose-dependent effect | minimal effective dose (Rattus norvegicus [21]): 1 mg/kg | Activity (Callithrix jacchus [22]): Active | Activity (Callithrix jacchus [23]): Active | Activity (Callithrix jacchus [24]): Active | minimal effective dose (Mus musculus [25]): 1 mg/kg | Activity (Mus musculus [26]): Active

N[C@@H](Cc1ccc(O)c(O)c1)C(=O)O [LEVODOPA]
inhibition (Callithrix jacchus [27]): Active | Activity (Callithrix jacchus [28]): Toxic
